Reference: PMC3594649 (Molecular pharmaceutics, 2013)
Where two headings read alike, the source gives them in different places. Blank lines part the entries; values can stand above or below the compound they belong to.

Tests used:
[1] = tested on: ileum of TgCYP3A4/hPXR mice; assay: In situ intestinal perfusion with mesenteric blood sampling, TgCYP3A4/hPXR mice; assay type: in vivo, mouse; conditions: for increase in intestinal permeability for darunavir: GF120918 4 μM in perfusate
[2] = concomitant administration of sulforaphane, humans; cited from earlier work
[3] = assay type: in vivo, mouse
Outline: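 An ileal segment of 2–3 cm was perfused open-loop at 0.2 ml/min, with or without GF120918 (4 μM) in the perfusate. Collected mesenteric blood was analysed by C18 HPLC with fluorescence detection (ex 268/em 347 nm). Metabolite is expressed relative to parent drug.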

Structure (SMILES): COc1cc2c(cc1OC)CN(CCc1ccc(NC(=O)c3cccc4c(=O)c5cccc(OC)c5[nH]c34)cc1)CC2 [GF120918, N-(4-[2-(1,2,3,4-tetrahydro-6,7-dimethoxy-2-isoquinolinyl)ethyl]-phenyl)-9,10-dihydro-5-methoxy-9-oxo-4-acridine carboxamide]
- increase in intestinal permeability for darunavir ([1]; TgCYP3A4/hPXR mice not treated with rifampicin, darunavir 100 μM in FaSSIF, p < 0.05): 56%
- increase in intestinal permeability for darunavir ([1]; rifampicin-treated TgCYP3A4/hPXR mice (10 mg/kg, 3 days), p<0.05): 400%

Structure (SMILES): C[S+]([O-])CCCCN=C=S (stereo not shown) [sulforaphane]
- effect on rifampicin-caused decrease of midazolam AUC [2]: did not reduce

- effect on intestinal permeability for darunavir ([1]; rifampicin-treated TgCYP3A4/hPXR mice, aminobenzotriazole 100 μM in perfusate): did not increase
Structure (SMILES): Nn1nnc2ccccc21 [aminobenzotriazole]

- concentration of R426857 relative to darunavir in mesenteric blood ([3]; TgCYP3A4/hPXR mice, perfusion without GF120918): less than 0.8%
- relative amount of R426857 to darunavir in mesenteric blood ([3]; perfused with GF120918, rifampicin-treated TgCYP3A4/hPXR mice): 3.1%
- relative amount of R426857 to darunavir in mesenteric blood ([3]; perfused with GF120918, untreated TgCYP3A4/hPXR mice): 1.6%
Structure (SMILES): CC(C)(O)CN(C[C@@H](O)[C@H](Cc1ccccc1)NC(=O)O[C@H]1CO[C@H]2OCC[C@H]21)S(=O)(=O)c1ccc(N)cc1 [R426857]
